# This is a sample that favours compounds with a hit; in the whole collection about 3.5% have one here.
# MrgX1 PAM: human MrgX1 positive allosteric modulation, primary screen; AID 588675; B-score at 10 µM; Q96LB2; MrgX1-HEK293, Fluo-4 calcium flux, FDSS; hits give high values; hit rate 0.63% among 310,000;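 active = plate-corrected calcium response at least 3 library SD above typical, normal starting fluorescence, not activating the receptor alone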;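 note: compound read alongside a low EC10 to EC30 dose of BAM8-22 agonist; peak minus trough fluorescence over baseline measured at the second addition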
# RGS4 pot: potentiators or activators of RGS4; HEK293 M3R/inducible RGS4, carbachol calcium flux Fluo4; hits give low values; B-score at 10 µM; AID 463111; hit rate 0.92% among 310,000;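 active = B-score of the integrated calcium signal more than 4 SD below the library mean, with starting fluorescence not abnormally high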;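 note: negative B-score means reduced calcium response which marks RGS4 activation or potentiation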
#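 Material: Inducible-RGS4 HEK293 cells carrying M3 receptor; also added: carbachol at ECmax as muscarinic agonist stimulus; incubation: compound preincubation 20 min at room temperature before agonist; signal: Fluo4-AM (2 µM) calcium-flux fluorescence, kinetic read; measure: integrated calcium ratio converted to B score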
# MrgX1 antag: human MrgX1 receptor antagonism, primary screen; Q96LB2; MRGX1-HEK293 calcium flux, Fluo-4, BAM8-22 antagonism; hits give low values; B-score at 10 µM; hit rate 1.3% among 310,000; AID 588676;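 active = calcium-response B-score plate-corrected more than 3 library SD below zero, starting fluorescence within 5 deviations, no agonist response on first addition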;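 note: peak minus trough fluorescence over baseline after final BAM8-22 challenge near maximal dose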
# MrgX1 ag: activates human MrgX1 receptor signaling. Q96LB2. MrgX1-HEK293 cells, Fluo-4 calcium fluorescence, agonist mode; hits give high values. B-score at 10 µM. hit rate 0.44% among 310,000. AID 588627;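 active = calcium response B-score plate-corrected fluorescence ratio at least 3 library SD, with starting fluorescence B-score inside 5 SD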
#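 Material: MrgX1-expressing HEK293 cells; input: 15,000 cells per well; doses: test compound given as first of three sequential additions; schedule: overnight plating before 1 h dye loading; technique: Fluo-4 NW calcium-flux fluorescence, kinetic read; evaluation: baseline-normalised fluorescence change ratio, B-scored; control set: plate-wise positive and negative controls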
# RGS4 inh: inhibitors of human RGS4 | P49798 | HEK293 M3R/RGS4 inducible, Fluo-4 calcium flux; hits give high values; triggered by carbachol at its EC20 | B-score at 10 µM | hit rate 0.45% among 310,000 | AID 463165;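 active = B-score, a plate-corrected calcium signal, over three deviations above library mean, with baseline fluorescence within five deviations of library mean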;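 note: RGS4 expression induced by doxycycline in cells with stable M3 receptor; B-score is computed from the integrated fluorescence ratio over baseline after carbachol; higher B-score means a larger calcium signal and so more RGS4 inhibition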
# Target sequence (P49798 whole entry, looked up): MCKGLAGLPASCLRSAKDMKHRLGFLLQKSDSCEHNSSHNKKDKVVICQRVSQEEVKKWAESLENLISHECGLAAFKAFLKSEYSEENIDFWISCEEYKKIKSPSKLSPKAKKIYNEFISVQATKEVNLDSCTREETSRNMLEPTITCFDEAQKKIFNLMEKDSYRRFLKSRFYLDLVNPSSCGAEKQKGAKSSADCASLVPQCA
# RGS4 block valid: RGS4 inhibitor validation. shares compounds with RGS4 inh. hit rate 65% among 1,700. calcium response, % at 10 µM. AID 492999. HEK293 M3R/RGS4, carbachol calcium Fluo-4 fluorescence; carbachol added at its EC20; 0 = buffer wells, 100 = carbachol control;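 active = duplicate-averaged calcium response above the buffer-only control mean plus 5 SD of those controls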;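 note: integrated fluorescence ratio F max minus min over baseline F0; higher response in RGS4-induced cells means RGS4 inhibition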
# RGS4 uninduced: counter-screen for RGS4 inhibitors: effect in non-induced cells; shares compounds with RGS4 inh; HEK293 M3R non-induced, carbachol calcium Fluo-4; submaximal (EC20) carbachol stimulus; buffer wells 0%, carbachol control wells 100%; activity (percent), % at 10 µM; hit rate 20% among 1,900; call rule not given here;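 note: RGS4 induction absent so cells express M3R without RGS4; higher means more calcium signal and flags a non-specific hit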
# M3R basal Ca ctr: second RGS4 inhibitor counter-screen in uninduced cells lacking carbachol; HEK293 M3R/RGS4 non-induced, Fluo-4 calcium, no carbachol; normalised: buffer wells 0%, carbachol wells 100%; hit rate 22% among 1,900; AID 493001; calcium response (agonist-mode artifact), % at 10 µM; shares compounds with RGS4 inh;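 active = duplicate-averaged calcium rise in uninduced cells above buffer wells' mean plus 5 SD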
# * hit, by the source's call; i = inactive; . = no result given.
SMILES,MrgX1 PAM,RGS4 pot,MrgX1 antag,MrgX1 ag,RGS4 inh,RGS4 block valid,RGS4 uninduced,M3R basal Ca ctr
CCCCCc1c(O)nc(SCCN2CCOCC2)[nH]c1=O,i,i,i,i,i,.,.,.
O=C(Cn1cnc2sc3c(c2c1=O)CCCC3)NCC(=O)Nc1c(F)cc(F)cc1Br,i,i,i,i,i,.,.,.
CCn1c(/N=C/c2c[nH]c3ccccc23)nc2ccccc21,i,i,i,i,i,.,i,i
O=c1[nH][nH]c(-c2ccccc2O)c1C(C[N+](=O)[O-])c1ccccc1 (stereo unspecified),i,i,i,i,i,i,i,i
Cc1cc(/C=C(\C#N)C(=O)N2CCCCC2)cc(C)c1O,i,i,i,i,i,.,.,.
Cc1nc(-c2nc(-c3c(C(=O)NNC(=O)c4ccc(Cl)cc4)noc3C)cs2)cs1,i,i,i,i,i,.,.,.
CCCCn1c(/N=C/c2c[nH]c3ccccc23)nc2ccccc21,i,i,i,i,i,.,i,i
COCC(=O)N(Cc1cc2cccc(C)c2[nH]c1=O)c1ccccc1,i,i,i,i,i,.,.,.
Cc1ccc(NCC(=O)N/N=C/c2cc3ccccc3nc2Cl)cc1,i,i,i,i,8*,9.5%*,i,i
CCn1c(C)c(CS(=O)(=O)c2ccccc2)[nH]c1=O,i,i,i,i,6.7*,24%*,i,7.0%*
O=C(Nc1ccccc1)c1ccccc1NC(=O)C1CCCCC1,i,i,i,i,i,.,.,.
COc1cc(/C=C(\C#N)C(=O)c2ccc(O)c(O)c2)cc(I)c1O,i,.,i,i,.,.,.,.
Oc1ccc(/C=N/Nc2ccc(C(F)(F)F)cn2)cc1,i,i,i,i,i,.,i,i
Cc1ccc(S(=O)(=O)Nc2c(C)nn(C)c2C)c(C)c1,i,i,i,i,i,.,.,.
NC[C@@H]1O[C@H](C23CC4CC(CC(C4)C2)C3)Cc2c1ccc(O)c2O,i,i,i,i,10*,10%*,i,i
CCCCn1c(N)c(N(CCC(C)C)C(=O)C2CC(=O)N(c3ccc(OC)cc3OC)C2)c(=O)[nH]c1=O (stereo unspecified),i,i,i,i,i,.,.,.
CN=c1sc(C(=O)Nc2cccc(Cl)c2)cc(=O)n1C,i,i,i,i,28*,14%*,i,23%*
S=c1[nH]nc(-c2ccncc2)n1/N=C/c1cn(-c2ccccc2)nc1-c1ccc(Cl)cc1,i,i,i,i,i,i,i,i
COC(=O)Cc1ccc(NC(=S)N2CCN(c3ccc(F)cc3)CC2)cc1,i,i,i,i,i,.,.,.
O=C(CN1C(=O)NC(Cc2ccccc2)C1=O)Nc1ccccc1OC(F)F (stereo unspecified),i,i,i,i,i,.,.,.
O=C1NC(c2ccccc2)=C(c2nc3ccccc3s2)C(c2ccccc2)N1 (stereo unspecified),i,i,i,i,i,.,30%*,26%*
O=C(CSc1nnc(COc2ccc(Cl)cc2)o1)NC1CCCCC1,i,i,i,i,i,.,.,.
COc1cccc(/C=C2\NC(=O)NC2=O)c1O,i,i,i,i,i,.,.,.
Cc1ccc2cc(/C=C/C(=O)c3ccco3)c(Cl)nc2c1,i,i,i,i,6*,i,39%*,i
CC(=O)N1CCc2cc(S(=O)(=O)NC(C(=O)NC(C)c3ccccc3)C(C)C)ccc21 (stereo unspecified),i,i,i,i,i,i,i,i

# Screens: PubChem BioAssay, Johns Hopkins Ion Channel Center
